Data from ChEMBL document CHEMBL1136142, “Synthesis, biological evaluation and DNA binding properties of novel bleomycin analogues” (Bioorg Med Chem Lett, 2003).
pIC50: −log10 of the molar value.

What was measured:
HeLa = assay: In vitro antitumor activity against HeLa cell lines by using MTT assay; format: functional, cell-based; details: Homo sapiens
Method in brief: (§1)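 Tetrazolium salt (MTT) read-out of in vitro growth inhibition; the reported value is the concentration producing 50% inhibition (IC50).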

BGC-823 = assay: In vitro antitumor activity against BGC-823 cell lines by using MTT assay; format: functional, cell-based; details: Homo sapiens; method in brief: as §1

Compound | pIC50 (HeLa) | pIC50 (BGC-823)
CCCC(=O)NCCCCNCCCNC(=O)c1csc(-c2csc(CCNC(=O)[C@@H](NC(=O)[C@@H](C)C(O)C(C)NC(=O)[C@@H](NC(=O)c3nc([C@H](CC(N)=O)NCC(N)C(N)=O)nc(N)c3C)[C@@H](O[C@@H]3O[C@@H](CO)[C@@H](O)[C@@H](O)[C@@H]3OC3O[C@H](CO)[C@@H](O)[C@H](OC(N)=O)[C@@H]3O)c3c[nH]cn3)[C@@H](C)O)n2)n1 (some centres undefined) | 4.86 | 5.58
Cc1c(N)nc([C@H](CC(N)=O)NCC(N)C(N)=O)nc1C(=O)N[C@H](C(=O)NC(C)C(O)[C@H](C)C(=O)N[C@H](C(=O)NCCc1nc(-c2nc(C(=O)NCCCNCCCCNC(=O)c3ccccn3)cs2)cs1)[C@@H](C)O)[C@@H](O[C@@H]1O[C@@H](CO)[C@@H](O)[C@@H](O)[C@@H]1O[C@H]1O[C@H](CO)[C@@H](O)[C@H](OC(N)=O)[C@@H]1O)c1c[nH]cn1 (some centres undefined) | 4.83 | 4.97
Cc1c(N)nc([C@H](CC(N)=O)NCC(N)C(N)=O)nc1C(=O)N[C@H](C(=O)NC(C)C(O)[C@H](C)C(=O)N[C@H](C(=O)NCCc1nc(-c2nc(C(=O)NCCCNCCCCNC=O)cs2)cs1)[C@@H](C)O)[C@@H](O[C@@H]1O[C@@H](CO)[C@@H](O)[C@@H](O)[C@@H]1O[C@H]1O[C@H](CO)[C@@H](O)[C@H](OC(N)=O)[C@@H]1O)c1c[nH]cn1 (some centres undefined) | 4.91 | 4.51
Cc1c(N)nc([C@H](CC(N)=O)NCC(N)C(N)=O)nc1C(=O)N[C@H](C(=O)NC(C)C(O)[C@H](C)C(=O)N[C@H](C(=O)NCCc1nc(-c2nc(C(=O)NCCC[S+](C)C)cs2)cs1)[C@@H](C)O)[C@@H](O[C@@H]1O[C@@H](CO)[C@@H](O)[C@H](O)[C@@H]1O[C@H]1O[C@H](CO)[C@@H](O)[C@H](OC(N)=O)[C@@H]1O)c1c[nH]cn1 (some centres undefined) | 4.79 | 5.00

The remaining compounds from weak to strong by pIC50 (HeLa), led by results:

pIC50 (HeLa) | pIC50 (BGC-823) | Compound
4.82 | 4.66 | CC(=O)NCCCCNCCCNC(=O)c1csc(-c2csc(CCNC(=O)[C@@H](NC(=O)[C@@H](C)C(O)C(C)NC(=O)[C@@H](NC(=O)c3nc([C@H](CC(N)=O)NCC(N)C(N)=O)nc(N)c3C)[C@@H](O[C@@H]3O[C@@H](CO)[C@@H](O)[C@@H](O)[C@@H]3O[C@H]3O[C@H](CO)[C@@H](O)[C@H](OC(N)=O)[C@@H]3O)c3c[nH]cn3)[C@@H](C)O)n2)n1 (some centres undefined)
4.84 | 5.19 | CCC(=O)NCCCCNCCCNC(=O)c1csc(-c2csc(CCNC(=O)[C@@H](NC(=O)[C@@H](C)C(O)C(C)NC(=O)[C@@H](NC(=O)c3nc([C@H](CC(N)=O)NCC(N)C(N)=O)nc(N)c3C)[C@@H](O[C@@H]3O[C@@H](CO)[C@@H](O)[C@@H](O)[C@@H]3O[C@H]3O[C@H](CO)[C@@H](O)[C@H](OC(N)=O)[C@@H]3O)c3c[nH]cn3)[C@@H](C)O)n2)n1 (some centres undefined)
4.93 | 5.13 | Cc1c(N)nc([C@H](CC(N)=O)NCC(N)C(N)=O)nc1C(=O)N[C@H](C(=O)NC(C)C(O)[C@H](C)C(=O)N[C@H](C(=O)NCCc1nc(-c2nc(C(=O)NCCCNCCCCNC(=O)c3ccccc3)cs2)cs1)[C@@H](C)O)[C@@H](O[C@@H]1O[C@@H](CO)[C@@H](O)[C@@H](O)[C@@H]1O[C@H]1O[C@H](CO)[C@@H](O)[C@H](OC(N)=O)[C@@H]1O)c1c[nH]cn1 (some centres undefined)
